Data set [1] addresses T1, Adenosine deaminase (Homo sapiens, UniProt P00813).
T1 sequence (P00813 whole entry): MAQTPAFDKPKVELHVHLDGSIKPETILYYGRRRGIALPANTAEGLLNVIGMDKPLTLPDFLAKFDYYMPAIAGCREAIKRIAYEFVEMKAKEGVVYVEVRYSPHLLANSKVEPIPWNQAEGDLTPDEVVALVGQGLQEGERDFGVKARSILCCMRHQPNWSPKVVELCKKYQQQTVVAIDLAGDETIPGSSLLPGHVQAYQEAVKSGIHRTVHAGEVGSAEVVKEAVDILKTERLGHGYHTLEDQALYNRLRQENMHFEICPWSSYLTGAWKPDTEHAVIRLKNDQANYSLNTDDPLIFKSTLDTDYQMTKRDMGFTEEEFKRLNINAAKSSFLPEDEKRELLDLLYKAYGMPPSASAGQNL
Description: Inhibitory concentration against adenosine deaminase.

Data set [2] concerns Mus musculus. The data set can be described thus: Antitumor activity (2.5, i.p.) on lymphoma U-937 tumor growth inoculated in mice. Type of data set: functional. The gist of the method: (§1)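 SCID mouse U-937 lymphoma model. Pentostatin given intraperitoneally once daily. Efficacy read as median survival time in days, relative to a control group.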
The subject of data set [3] is Mus musculus. The data set can be described thus: Antitumor activity (0.25 mg/kg, i.p.) on lymphoma U-937 tumor growth inoculated in mice. Format: functional. The gist of the method: as §1
Data set [4] can be described thus: In vitro clearance in rat liver microsomes. Type of data set: ADME, Microsome. Conditions: read-out: Clearance.
Data set [5] is described as follows: Plasma half life (10 mg/kg, p.o.) in rat. Conditions: po. Format: ADME, organism-based. The gist of the method: (§2)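 Rats dosed orally at 10 mg/kg (n = 2–3). Cmax and t1/2 are taken from plasma. AUC covers 0–24 h. Bioavailability is the oral exposure parameter for the same dosing.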
A short description of data set [6]: Area under blood-concentration time curve after 10 mg/kg peroral dose in rat. Format: ADME, organism-based. Details: dose 10 mg/kg, route oral. The following applies: in vivo, po. The essentials: as §2
The nature of data set [7]: Maximum plasma concentration after peroral administration of 10 mg/kg in rat. Type of data set: ADME, organism-based. Also noted: dose 10 mg/kg, route oral. Conditions: po. The essentials: as §2
Data set [8] relates to Mus musculus. Description: Antitumor activity (10 mg/kg, p.o., b.i.d.) on lymphoma U-937 tumor growth inoculated in mice. Type of data set: functional. The gist of the method: (§3)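 SCID mice bearing U-937 lymphoma. Inhibitor given orally as HCl salt, either once (u.i.d.) or twice (b.i.d.) daily, in combination with the antitumor nucleoside AraA. Read-out was median survival time in days, compared with an untreated control group and an AraA-alone arm (10 mg/kg).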

A short description of data set [9]: In vitro clearance in human liver microsomes. Type of data set: ADME, Microsome. The following applies: read-out: Clearance.
Data set [10] is described as follows: In vitro clearance in dog liver microsomes. Format: ADME, Canis lupus familiaris, Microsome.
Data set [11] deals with Mus musculus. Description: Antitumor activity (10 mg/kg, p.o., u.i.d.) expressed as median survival time is its ability to inhibit lymphoma U-937 tumor growth inoculated in mice. Type of data set: functional. The gist of the method: as §3
In data set [12] the test system is Mus musculus. The data set can be described thus: Antitumor activity (32 mg/kg, p.o., u.i.d.) expressed as median survival time is its ability to inhibit lymphoma U-937 tumor growth inoculated in mice. Type of data set: functional. The gist of the method:
as §3

The species named for data set [13] is Rattus norvegicus. The data set can be described thus: Peroral dose showing antiinflammatory effect in adjuvant arthritis model in rats. Type of data set: functional. The following applies: po. The gist of the method: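 Rat adjuvant arthritis model with oral dosing. Anti-inflammatory potency is reported as ED30 in mg/kg po.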
A short description of data set [14]: Oral bioavailability in dog (dose 10 mg/kg). Conditions: in vivo. Type of data set: ADME, organism-based, Canis lupus familiaris. The essentials:
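Dogs dosed orally at 10 mg/kg (n = 2–3). Oral bioavailability was determined.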

Data set [15] is described as follows: (§4) Oral bioavailability in rat (dose 10 mg/kg). Type of data set: ADME, organism-based. The following applies: in vivo. The essentials: as §2
In data set [16] the test system is Rattus norvegicus. The data set is described as §4. Type of data set: functional, organism-based. The gist of the method:
as §2

Data set [17] concerns Mus musculus. Description: Antitumor activity (10 mg/kg, p.o., b.i.d.) expressed as median survival time is its ability to inhibit lymphoma U-937 tumor growth inoculated in mice. Format: functional. The gist of the method: as §3
In data set [18] the test system is Mus musculus. The data set can be described thus: Antitumor activity (32 mg/kg, p.o., b.i.d.) expressed as median survival time is its ability to inhibit lymphoma U-937 tumor growth inoculated in mice. Format: functional. The gist of the method: as §3

Values joined by “and” are separate entries in the source; they are usually repeats but may differ in a detail not shown here. Equal values may be shown once.

Nine molecules from ChEMBL document CHEMBL1140324, “Rational design of non-nucleoside, potent, and orally bioavailable adenosine deaminase inhibitors: predicting enzyme conformational change and metabolism” (J Med Chem, 2005) can be followed below.

Turning to `NC(N)=Nc1nc(-c2ccc(CNc3nc4ccccc4[nH]3)s2)cs1`, inhibition in [1] was half-maximal at 700 nM (IC50).

Turning to `OC[C@H]1O[C@@H](n2cnc3c2N=CNC[C@H]3O)C[C@@H]1O` [PENTOSTATIN], the results for the MST in data set [2] and in [3] were 42.5 days and 34 days, respectively.

With `Cn1cc(CC[C@H](CO)n2cnc(C(N)=O)c2)c2cc(OCCCc3ccc(Cl)cc3)ccc21`, in data set [4], the CLint scaled was found to be 643 mL/min/kg. Also, the IC50 in data set [1] stood at 6.7 nM. This molecule showed a half-life in [5] of 1.09 h. This molecule gave an AUC in data set [6] of 260 ng·h/mL. In data set [7], the Cmax came to 210 ng/mL.

`Nc1ncnc2c1ncn2[C@@H]1O[C@H](CO)[C@@H](O)[C@@H]1O` [VIDARABINE] showed an MST in [8] of 34 days.

As for `C[C@H](O)[C@@H](CCc1cccc2oc(-c3ccc(Cl)cc3)nc12)n1cnc(C(N)=O)c1`, the figures for the CLint scaled in data set [9] and in data set [4] were 12 mL/min/kg and 50 mL/min/kg, respectively. The Clearance in [10] stood at 6.2 mL/min/kg. In data set [1], this molecule yielded an IC50 of 8.7 nM. Moreover, the MST was found to be 43 days in [11] and 45.5 days in data set [12]. For the same molecule, in data set [13], the ED30 worked out at 0.3 mg/kg. Also, the bioavailability in [14] is 81%; in [15], 86%. In data set [5], this molecule had a half-life of 1.87 h. Also, in data set [6], the AUC is 56200 ng·h/mL. Moreover, in [7], the Cmax stood at 14700 ng/mL.

In data set [10], `C[C@H](O)[C@@H](CCc1cccc2ccccc12)n1cnc(C(N)=O)c1` gave a Clearance of 30 mL/min/kg. The same molecule had an IC50 in [1] of 16 nM. The same molecule showed an AUC in [6] of 1370 ng·h/mL. In data set [7], the concentration peaked (Cmax) at 1250 ng/mL.

For the molecule `C[C@H](O)[C@@H](CCc1cccc2nc(-c3ccc(Cl)cc3)oc12)n1cnc(C(N)=O)c1`, the CLint scaled in data set [9] came to 34 mL/min/kg; in data set [4], 131 mL/min/kg. Further, the Clearance in data set [10] was 6 mL/min/kg. For the same molecule, in [13], the ED30 was found to be 0.6 mg/kg. Moreover, the bioavailability came to 52% in [16] and 50% in data set [14]. This molecule also gave a half-life in data set [5] of 3.45 h. The AUC in [6] was 29600 ng·h/mL. Besides, in [7], the Cmax came out at 5580 ng/mL.

With `NC(=O)c1cn(C(CO)CCc2cccc3ccccc23)cn1` (configuration not stated), 570 nM corresponded to half-maximal inhibition in data set [1] (IC50).

For the molecule `C[C@H](O)[C@@H](CCc1cccc(Cl)c1Cl)n1cnc(C(N)=O)c1`, the Clearance in data set [10] was determined as 21 mL/min/kg. The molecule also returned an IC50 in [1] of 15 nM. The MST in data set [17] is 34 days; in [18], 42.5 days and 38 days. The ED30 in data set [13] was found to be 1.6 mg/kg. Also, the AUC in data set [6] came out at 2110 ng·h/mL. Also, in data set [7], the highest level (Cmax) was 1630 ng/mL.
